In ChEMBL document CHEMBL1122443, “Synthesis and antitumor evaluation of selected 5,6-disubstituted 1(2)H-indazole-4,7-diones” (1983):
Activity calls are given as the source filed them. No cut-off for these calls is given here.

How the values were obtained:
Mus musculus [1] = assay: Antitumor activity in CF1 mice bearing Ehrlich ascites carcinoma measured as percentage inhibition at 5 mg/kg; type: functional
In short: (§1)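 Ehrlich ascites model in male CF1 mice (22–25 g): 2 × 10⁶ cells ip on day 0, ip dosing days 1–8, kill on day 9. Percent inhibition = 100 − [(treated volume × treated ascrit)/(control volume × control ascrit)]. Greater than 80% was taken as significant. Vehicle was 0.05% Tween 80, alone or with 5% absolute EtOH. 6-Mercaptopurine was the positive control.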

Mus musculus [2] = assay: (§2) Antitumor activity in CF1 mice bearing Ehrlich ascites carcinoma measured as percentage inhibition at 8 mg/kg; type: functional
In short: (§3)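 In the Ehrlich ascites model, male CF1 mice (22–25 g) received 2 × 10⁶ cells ip on day 0 and compound ip on days 1–8, with a vehicle of 0.05% Tween 80 ± 5% EtOH. Ascites volume and ascrit were taken on day 9. % inhibition = 100 − [(vol × ascrit, treated)/(vol × ascrit, control)], with >80% taken as significant.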

Mus musculus [3] = assay: Antitumor activity in CF1 mice bearing Ehrlich ascites carcinoma measured as percentage inhibition at 1 mg/kg; IA= inactive; type: functional, organism-based; parameters: dose 1 mg/kg; in short: as §3
Mus musculus [4] = assay: Antitumor activity in CF1 mice bearing Ehrlich ascites carcinoma measured as percentage inhibition at 10 mg/kg; IA= inactive; type: functional, organism-based; parameters: dose 10 mg/kg; in short: as §3
Mus musculus [5] = assay: Antitumor activity in CF1 mice bearing Ehrlich ascites carcinoma measured as survivors on day 9 at 1 mg/kg; 6/6; type: functional
Mus musculus [6] = assay: Antitumor activity in CF1 mice bearing Ehrlich ascites carcinoma measured as survivors on day 9 at 10 mg/kg; 6/6; type: functional
Mus musculus [7] = assay: Antitumor activity in CF1 mice bearing Ehrlich ascites carcinoma measured as ascites volume at 1 mg/kg; type: functional
In short: (§4)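 Ehrlich ascites cells (2 × 10⁶) were implanted ip in male CF1 mice (22–25 g) on day 0. Dosing was ip on days 1–8 in 0.05% Tween 80 or 5% EtOH/0.05% Tween 80, with vehicle controls. Mice were killed on day 9, and ascites fluid volume per mouse was measured.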

Mus musculus [8] = assay: Antitumor activity in CF1 mice bearing Ehrlich ascites carcinoma measured as ascites volume at 5 mg/kg; type: functional
In short: (§5)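 Male CF1 mice (22–25 g) received 2 × 10⁶ Ehrlich carcinoma cells ip on day 0. Dosing was ip daily on days 1–8, with sacrifice on day 9. Ascites fluid volume per mouse and ascrit (packed cell volume) were measured for each group. Vehicle was 0.05% Tween 80, or 5% absolute EtOH in 0.05% Tween 80, used for both compound and control. 6-Mercaptopurine was the positive control.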

Mus musculus [9] = assay: Antitumor activity in CF1 mice bearing Ehrlich ascites carcinoma measured as ascites volume at 8 mg/kg; type: functional; in short: as §5
Mus musculus [10] = assay: Average days survived for treated / average days survived for control at 1 (mg/kg); 10/9.2; type: functional
Mus musculus [11] = assay: Antitumor activity in CF1 mice bearing Ehrlich ascites carcinoma measured as survivors on day 9 at 5 mg/kg; 6/6; type: functional
Mus musculus [12] = assay: Antitumor activity in CF1 mice bearing Ehrlich ascites carcinoma measured as survivors on day 9 at 8 mg/kg; 6/6; type: functional
In short: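 Male CF1 mice (22–25 g) were given 2 × 10⁶ Ehrlich carcinoma cells ip on day 0. Compounds were dosed ip on days 1–8 in 0.05% Tween 80 or in 5% absolute EtOH in 0.05% Tween 80, with vehicle-treated controls. Mice were killed on day 9, and ascites volume and ascrit (packed cell volume) were measured per mouse.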

Mus musculus [13] = assay: Antitumor activity in CF1 mice bearing Ehrlich ascites carcinoma measured as percent ascrit packed cell volume at 1 mg/kg; type: functional
In short: (§6)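 CF1 male mice (22–25 g) were inoculated ip with 2 × 10⁶ Ehrlich cells on day 0 and treated ip on days 1–8 in 0.05% Tween 80 or 5% EtOH/0.05% Tween 80 vehicle. On day 9 the mice were sacrificed, and the ascrit (packed cell volume) of the ascites fluid was determined.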

Mus musculus [14] = assay: Antitumor activity in CF1 mice bearing Ehrlich ascites carcinoma measured as percent ascrit packed cell volume at 10 mg/kg; type: functional; in short: as §6
Mus musculus [15] = assay: Antitumor activity in CF1 mice bearing Ehrlich ascites carcinoma measured as percent ascrit packed cell volume at 5 mg/kg; type: functional; in short: as §5
Mus musculus [16] = assay: Antitumor activity in CF1 mice bearing Ehrlich ascites carcinoma measured as percent ascrit packed cell volume at 8 mg/kg; type: functional; in short: as §5
Mus musculus [17] = assay: Anti tumor activity in mice bearing lymphocytic leukemia P-388 at 1 mg/kg; type: functional
In short: (§7)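 Male BDF1 mice (20–23 g) were inoculated ip with 1 × 10⁶ P-388 leukemia cells on day 0. Compound was given ip once daily on days 1–14 in 0.05% Tween 80 vehicle, with a vehicle control group and 5-fluorouracil as positive control. Activity was scored as % T/C, average days survived treated/control, with >125% taken as significant.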

Mus musculus [18] = assay: Antitumor activity in CF1 mice bearing Ehrlich ascites carcinoma measured as ascites volume at 10 mg/kg; type: functional; in short: as §4
Mus musculus [19] = assay: Average days survived for treated / average days survived for control at 25 (mg/kg); 17.6/9.5; type: functional
Mus musculus [20] = assay: Anti tumor activity in mice bearing lymphocytic leukemia P-388 at 25 mg/kg; type: functional; in short: as §7
Mus musculus [21] = assay: as §2; type: functional; in short: as §1; remark: listed apart in the source
Mus musculus [22] = assay: Antitumor activity in 6 CF1 mice bearing Ehrlich ascites carcinoma measured as survivors on day 9 at 3 mg/kg; 6/6; type: functional
Mus musculus [23] = assay: Antitumor activity in 6 CF1 mice bearing Ehrlich ascites carcinoma measured as survivors on day 9 at 5 mg/kg; 5/6; type: functional
Mus musculus [24] = assay: Antitumor activity in 6 CF1 mice bearing Ehrlich ascites carcinoma measured as survivors on day 9 at 8 mg/kg; 5/6; type: functional
Mus musculus [25] = assay: Antitumor activity in CF1 mice bearing Ehrlich ascites carcinoma measured as ascites volume at 3 mg/kg; type: functional; in short: as §5
Mus musculus [26] = assay: Antitumor activity in CF1 mice bearing Ehrlich ascites carcinoma measured as percentage inhibition at 3 mg/kg; type: functional; in short: as §1
Mus musculus [27] = assay: (§8) Antitumor activity in CF1 mice bearing Ehrlich ascites carcinoma measured as percent ascrit packed cell volume at 3 mg/kg; type: functional; in short: as §6
Mus musculus [28] = assay: Antitumor activity in 6 CF1 mice bearing Ehrlich ascites carcinoma measured as survivors on day 9 at 5 mg/kg; 6/6; type: functional
Mus musculus [29] = assay: Antitumor activity in 6 CF1 mice bearing Ehrlich ascites carcinoma measured as survivors on day 9 at 8 mg/kg; 6/6; type: functional
Mus musculus [30] = assay: Antitumor activity in CF1 mice bearing Ehrlich ascites carcinoma measured as percentage inhibition at 8 mg/kg; IA means inactive; type: functional, organism-based; parameters: dose 8 mg/kg; in short: as §1
Mus musculus [31] = assay: as §8; type: functional; in short: as §5; remark: listed apart in the source

SMILES: COC1=C(N2CC2)C(=O)c2cnn(C)c2C1=O
- inhibition in vivo at 5 mg/kg (Mus musculus [1]): 39.4%
- inhibition in vivo at 8 mg/kg (Mus musculus [2]): 64.1%
- inhibition (Mus musculus [3]): inactive
- inhibition (Mus musculus [4]): inactive
- Survivors (Mus musculus [5]): 6
- Survivors (Mus musculus [6]): 6
- ascites volume (Mus musculus [7]): 4.2 ml mouse-1
- ascites volume (Mus musculus [8]): 0.7 ml mouse-1
- ascites volume (Mus musculus [9]): 0.32 ml mouse-1
- Average survival (days) (Mus musculus [10]): 10
- Survivors (Mus musculus [11]): 6
- Survivors (Mus musculus [12]): 6
- packed cell volume (Mus musculus [13]): 39.8%
- packed cell volume (Mus musculus [14]): 30.7%
- packed cell volume (Mus musculus [15]): 34.6%
- packed cell volume (Mus musculus [16]): 36.2%
- T/C (Mus musculus [17]): 109%
- ascites volume (Mus musculus [18]): 2.2 ml mouse-1

SMILES: O=c1[nH]cc(F)c(=O)[nH]1 [FLUOROURACIL]
- Average survival (days) (Mus musculus [19]): 17.6
- T/C (Mus musculus [20]): 186%

SMILES: CC(=O)NC1=C(Cl)C(=O)c2c(cnn2C)C1=O
- inhibition in vivo at 5 mg/kg (Mus musculus [1]): 90%
- inhibition in vivo at 8 mg/kg (Mus musculus [21]): 61.7%
- Survivors (Mus musculus [22]): 6
- Survivors (Mus musculus [23]): 5
- Survivors (Mus musculus [24]): 5
- ascites volume (Mus musculus [25]): 1.7 ml mouse-1
- ascites volume (Mus musculus [8]): 0.56 ml mouse-1
- ascites volume (Mus musculus [9]): 0.62 ml mouse-1
- inhibition in vivo at 3 mg/kg (Mus musculus [26]): 67.8%
- packed cell volume (Mus musculus [27]): 20%
- packed cell volume (Mus musculus [15]): 29%
- packed cell volume (Mus musculus [16]): 37.9%

SMILES: Cn1ncc2c1C(=O)C(Cl)=C(N)C2=O
- inhibition in vivo at 5 mg/kg (Mus musculus [1]): 8.4%
- Survivors (Mus musculus [22]): 6
- Survivors (Mus musculus [28]): 6
- Survivors (Mus musculus [29]): 6
- ascites volume (Mus musculus [25]): 2 ml mouse-1
- ascites volume (Mus musculus [8]): 1 ml mouse-1
- ascites volume (Mus musculus [9]): 1.9 ml mouse-1
- inhibition in vivo at 3 mg/kg (Mus musculus [26]): 25.3%
- inhibition (Mus musculus [30]): inactive
- packed cell volume (Mus musculus [31]): 44%
- packed cell volume (Mus musculus [15]): 35.4%
- packed cell volume (Mus musculus [16]): 33.9%
